What was measured:
[1] = biological target: Carbonic anhydrase 9 (Homo sapiens, UniProt Q16790); test: Inhibition of human recombinant carbonic anhydrase 9 pre-incubated for 15 mins by stopped-flow CO2 hydration assay
Procedure, shortened: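 Recombinant human enzyme, produced in-house. CO2 1.7–17 mM. Initial rates taken over 10-100 s from at least six traces, with the uncatalysed rate subtracted. Inhibitor diluted in water from 0.1 mM stock down to 0.01 nM, preincubated with enzyme at room temperature. Three determinations.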

[2] = biological target: Carbonic anhydrase 2 (Homo sapiens, UniProt P00918); test: Inhibition of human recombinant carbonic anhydrase 2 pre-incubated for 15 mins by stopped-flow CO2 hydration assay

Row | Structure (SMILES) | Ki [1] | Ki [2]
1 | COc1ccc(/C=C/C(=O)C[C@@H]2O[C@H](COC(C)=O)[C@@H](OC(C)=O)[C@H](OC(C)=O)[C@H]2OC(C)=O)cc1OC | 753 nM | 
2 | COc1cccc(/C=C/C(=O)C[C@@H]2O[C@H](CO)[C@@H](O)[C@H](O)[C@H]2O)c1 | 615 nM | > 50000 nM
3 | COc1cccc(/C=C/C(=O)C[C@@H]2O[C@H](CO)[C@H](O)[C@H](O)[C@H]2O)c1 | 3860 nM | > 50000 nM
4 | COc1cccc(/C=C/C(=O)C[C@@H]2O[C@H](COC(C)=O)[C@@H](OC(C)=O)[C@H](OC(C)=O)[C@H]2OC(C)=O)c1 | 779 nM | 
5 | COc1ccc(/C=C/C(=O)C[C@@H]2O[C@H](COC(C)=O)[C@H](OC(C)=O)[C@H](OC(C)=O)[C@H]2OC(C)=O)cc1OC | 773 nM | 
6 | COc1ccc(/C=C/C(=O)C[C@@H]2O[C@H](CO)[C@@H](O)[C@H](O)[C@H]2O)cc1OC | 840 nM | 
7 | COc1ccc2cc(/C=C/C(=O)C[C@@H]3O[C@H](CO)[C@@H](O)[C@H](O)[C@H]3O)ccc2c1 | 462 nM | > 50000 nM
8 | COc1cccc(/C=C/C(=O)C[C@@H]2O[C@H](COC(C)=O)[C@H](OC(C)=O)[C@H](OC(C)=O)[C@H]2OC(C)=O)c1 | 93 nM | 
9 | COc1ccc(/C=C/C(=O)C[C@@H]2O[C@H](CO)[C@H](O)[C@H](O)[C@H]2O)cc1OC | 936 nM | 
10 | COc1ccc2cc(/C=C/C(=O)C[C@@H]3O[C@H](CO)[C@H](O)[C@H](O)[C@H]3O)ccc2c1 | 485 nM | > 50000 nM
